Measurements gathered from unrelated publications.
Protocols differ between the studies behind these lines.
Target: STE20/SPS1-related proline-alanine-rich protein kinase (STK39, Homo sapiens, UniProt Q9UEW8)

CC(C)(C)c1cc(C=C(C#N)C#N)cc(Br)c1O — remaining activity (enzyme activity; inhibitor; 0.5 µM): 87.6%
COc1ncccc1-c1cnn2ccc(N3CCN(C(=O)OC(C)C)CC3)nc12 — remaining binding (binding; competition with immobilised ligand; 1 µM): 88%
O=c1[nH]c2ccccc2n1C1CCN(Cc2ccc(-c3[nH]c4cc5ncnc5cc4nc3-c3ccccc3)cc2)CC1 — remaining signal (cell-free assay; 0.5 µM): 98.2%
COc1cc(Nc2ncc(F)c(Nc3ccc4c(n3)NC(=O)C(C)(C)O4)n2)cc(OC)c1OC — inhibition (binding; 10 µM): 65%
Cn1cncc1[C@](O)(COc1ccc(C#N)cc1-c1ccc(OC(F)(F)F)cc1)c1ccc(C#N)cc1 — remaining binding (cell-free assay; competition with immobilised ligand; 1 µM): 50%
Cc1nn(C)cc1-c1nc2c(N3CCN(Cc4ccc(Cl)cc4)CC3)c(Cl)cnc2[nH]1 — remaining binding (binding; competition with immobilised ligand; 1 µM): 100%
N#CC1(c2ccccn2)CCN(Cc2cc(C(=O)O)c(=O)n3ccccc23)CC1 — remaining binding (cell-free assay; competition with immobilised ligand; 1 µM): 56%
Nc1ncc(-c2nc(N3CCOCC3)nc(N3CCOCC3)n2)c(C(F)F)n1 — remaining binding (binding; competition with immobilised ligand; 10 µM): 70%
